Data on seven compounds can be found in ChEMBL document CHEMBL1143056, “Enhanced substituted resorcinol hydrophobicity augments tyrosinase inhibition potency” (J Med Chem, 2007).

pIC50: −log10 of the molar value.

In general, pIC50 refers to −log10 of the IC50, conventionally taken in molar units. Read a low pIC50 as a high IC50. By inhibition is commonly meant the relative decrease from the control value, in per cent. A lower inhibition goes with a weak effect.

Test [1] addresses T1, Tyrosinase (Agaricus bisporus, UniProt O42713).
T1 sequence (O42713 whole entry): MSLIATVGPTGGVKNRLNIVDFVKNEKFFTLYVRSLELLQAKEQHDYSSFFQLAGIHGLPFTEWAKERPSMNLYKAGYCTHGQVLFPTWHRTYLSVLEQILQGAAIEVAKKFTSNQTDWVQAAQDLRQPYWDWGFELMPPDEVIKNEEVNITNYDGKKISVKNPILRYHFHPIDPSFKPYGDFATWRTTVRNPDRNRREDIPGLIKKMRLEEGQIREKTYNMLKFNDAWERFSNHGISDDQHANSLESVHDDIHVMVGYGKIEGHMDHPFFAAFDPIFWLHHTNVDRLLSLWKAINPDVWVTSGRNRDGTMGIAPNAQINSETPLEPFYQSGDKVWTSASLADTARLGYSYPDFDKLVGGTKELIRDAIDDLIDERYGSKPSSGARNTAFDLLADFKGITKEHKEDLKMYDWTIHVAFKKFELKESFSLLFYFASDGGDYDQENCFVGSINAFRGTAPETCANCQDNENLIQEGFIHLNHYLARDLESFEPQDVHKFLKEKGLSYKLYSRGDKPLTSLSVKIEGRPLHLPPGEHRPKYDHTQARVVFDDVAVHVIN
In words: Inhibition of mushroom tyrosinase. The method, boiled down: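 Wells held 50 mM potassium phosphate pH 6.5, tyrosinase at 50 units/mL final and inhibitor in absolute ethanol (5-100 µM final). After 10 min at 25 °C, L-tyrosine was added to 1 mM. Absorbance at 450 nm was read every 5 min against an ethanol-only control. IC50 was taken from the linear zone at 20 min.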

In test [2] the target is T2, Tyrosinase (Agaricus bisporus) (UniProt O42713).
T2 sequence (whole entry): T1 sequence (O42713 whole entry)
In words: Inhibition of mushroom tyrosinase at 10 uM for 10 min pre-incubated before addition of tyrosine.

Test [3] deals with T2, Tyrosinase (Agaricus bisporus). In words: Inhibition of mushroom tyrosinase at 0.3 uM for 10 min pre-incubated before addition of tyrosine.
Test [4] has the same target. The test can be described thus: Inhibition of mushroom tyrosinase at 0.3 uM for 10 min pre-incubated before addition of 3.75 mM tyrosine.
Test [5] shares this target. The test can be described thus: Inhibition of mushroom tyrosinase at 0.3 uM for 10 min preincubated before addition of 1 mM tyrosine.

Take `O=C(O)CCc1ccc(O)cc1O`: in test [1], the pIC50 was 5.73. In addition, in test [2], the inhibition stood at 80%.
In turn, `CC(C)OC(=O)CCc1ccc(O)cc1O` gave a pIC50 in test [1] of 7.15.
Regarding `CC(C)(C)OC(=O)CCc1ccc(O)cc1O`, the pIC50 in test [1] is 4.83.
As for `CCC(C)(C)C(OC(=O)CCc1ccc(O)cc1O)C(C)(C)CC`, the inhibition in test [3] turned out to be 80%; in test [4], 86%; in test [5], 97%. The compound also gave a negative-log IC50 (pIC50) in test [1] of 6.82.
`CC(C)(C)COC(=O)CCc1ccc(O)cc1O` had a pIC50 in test [1] of 6.74.
In the case of `CCCCCCCCOC(=O)CCc1ccc(O)cc1O`, the pIC50 in test [1] was 6.15.
Consider `CCOC(=O)CCc1ccc(O)cc1O`, for which the pIC50 in test [1] was 6.66.
